Measurements reported in ChEMBL document CHEMBL1133778, “3,5-Disubstituted-4-hydroxyphenyls linked to 3-hydroxy-2-methyl-4(1H)-pyridinone: potent inhibitors of lipid peroxidation and cell toxicity” (J Med Chem, 2000).

Tests used:
Rattus norvegicus [1] = species on record: Rattus norvegicus; experiment: Ability to protect cerebellar granule cells (CGC) from iodoacetate (IAA)-induced toxicity; format: functional, cell-based
Rattus norvegicus [2] = species on record: Rattus norvegicus; experiment: Compound was tested for 50% Inhibition of lipid peroxidation in rat brain homogenate; format: functional
Rattus norvegicus [3] = species on record: Rattus norvegicus; experiment: Relative efficacy gives an indication of the percent of viable cells (Rat cerebellar granule cells) at the maximal efficacious concentration of 0.6 uM; format: functional
Rattus norvegicus [4] = species on record: Rattus norvegicus; experiment: Relative efficacy gives an indication of the percent of viable cells (Rat cerebellar granule cells) at the maximal efficacious concentration of 33.3 uM; format: functional
Rattus norvegicus [5] = species on record: Rattus norvegicus; experiment: Relative efficacy gives an indication of the percent of viable cells (Rat cerebellar granule cells) at the maximal efficacious concentration of 0.3 uM; format: functional
Rattus norvegicus [6] = species on record: Rattus norvegicus; experiment: Relative efficacy gives an indication of the percent of viable cells (Rat cerebellar granule cells) at the maximal efficacious concentration of 0.4 uM; format: functional
Rattus norvegicus [7] = species on record: Rattus norvegicus; experiment: Relative efficacy gives an indication of the percent of viable cells (Rat cerebellar granule cells) at the maximal efficacious concentration of 26.8 uM; format: functional
Rattus norvegicus [8] = species on record: Rattus norvegicus; experiment: Relative efficacy gives an indication of the percent of viable cells (Rat cerebellar granule cells) at the maximal efficacious concentration of 5.0 uM; format: functional
Rattus norvegicus [9] = species on record: Rattus norvegicus; experiment: Relative efficacy gives an indication of the percent of viable cells (Rat cerebellar granule cells) at the maximal efficacious concentration of 6 uM; format: functional
Rattus norvegicus [10] = species on record: Rattus norvegicus; experiment: Relative efficacy gives an indication of the percent of viable cells (Rat cerebellar granule cells) at the maximal efficacious concentration of 46.7 uM; format: functional
In short: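 Rat cerebellar granule cells exposed to 30 µM iodoacetate for 30 min in physiological salt solution, which was then replaced with maintenance medium containing test compound. Viability was read 24 h later. Relative efficacy is the percent of viable cells at the maximal efficacious concentration.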

Rattus norvegicus [11] = species on record: Rattus norvegicus; experiment: Relative efficacy gives an indication of the percent of viable cells (Rat cerebellar granule cells) at the maximal efficacious concentration of 77.8 uM; format: functional

SMILES	EC50 (Rattus norvegicus [1])	IC50 (Rattus norvegicus [2])	further results
Cc1c(O)c(=O)ccn1CCCCc1cc(C(C)(C)C)c(O)c(C(C)(C)C)c1	0.6 µM	2.9 µM	Relative efficacy (Rattus norvegicus [3]): 0.7
COc1cc(CCn2ccc(=O)c(O)c2C)cc(OC)c1O	33.3 µM	3.3 µM	Relative efficacy (Rattus norvegicus [4]): 0.9
Cc1c(O)c(=O)ccn1CCCc1cc(C(C)(C)C)c(O)c(C(C)(C)C)c1	0.3 µM	1 µM	Relative efficacy (Rattus norvegicus [5]): 0.8
Cc1c(O)c(=O)ccn1CCSc1cc(C(C)(C)C)c(O)c(C(C)(C)C)c1	0.4 µM	0.4 µM	Relative efficacy (Rattus norvegicus [6]): 0.6
COc1cc(CCCn2ccc(=O)c(O)c2C)cc(OC)c1O	26.8 µM	2 µM	Relative efficacy (Rattus norvegicus [7]): 0.8
Cc1c(O)c(=O)ccn1CCc1cc(C(C)(C)C)c(O)c(C(C)(C)C)c1	0.3 µM	0.3 µM	Relative efficacy (Rattus norvegicus [5]): 0.9
CCNCc1cc(C(C)(C)C)c(O)c(C(C)(C)C)c1	5 µM	14.8 µM	Relative efficacy (Rattus norvegicus [8]): 0.9
Cc1cc(C(C)(C)C)c(O)c(C(C)(C)C)c1 [BUTYLATED HYDROXYTOLUENE]	6 µM	5.9 µM	Relative efficacy (Rattus norvegicus [9]): 0.9
Cc1c(O)c(=O)ccn1C [DEFERIPRONE]	46.7 µM	3.9 µM	Relative efficacy (Rattus norvegicus [10]): 1
Cc1c(C)c2c(c(C)c1O)CCC(C)(C(=O)O)O2 (stereo not given) [TROLOX]	77.8 µM	28.7 µM	Relative efficacy (Rattus norvegicus [11]): 0.9
